Source: PubChem BioAssay (Johns Hopkins Ion Channel Center)
This is a sample that favours compounds with a hit; in the whole collection about 3.5% have one here.
RGS4 pot: potentiators or activators of RGS4; AID 463111; 0.92% of 310,000 active; B-score at 10 µM; HEK293 M3R/inducible RGS4, carbachol calcium flux Fluo4; active compounds read low;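 active = B-score of the integrated calcium signal more than 4 SD below the library mean, with starting fluorescence not abnormally high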;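 note: negative B-score means reduced calcium response which marks RGS4 activation or potentiation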
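Material: M3R-expressing HEK293 line, RGS4 induced by doxycycline | Schedule: Overnight RGS4 induction, 30 min dye load 37 °C, 20 min compound RT | Measured by: Fluo4 fluorescence kinetic imaging of calcium | Read-out: Integrated calcium ratio converted to B score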
MrgX1 ag: human MrgX1 receptor agonism, primary screen. AID 588627. 0.44% of 310,000 active. Q96LB2. B-score at 10 µM. MrgX1-HEK293 cells, Fluo-4 calcium fluorescence, agonist mode; active compounds read high;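 active = calcium response B-score plate-corrected fluorescence ratio at least 3 library SD, with starting fluorescence B-score inside 5 SD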
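Test system: HEK293 cells stably expressing human MrgX1 receptor; Input: fifteen thousand cells per well; Dosing: compound delivered in addition one of three; Schedule: overnight seeding, then 1 h dark dye loading; Technique: Fluo-4 NW calcium fluorescence; Measure: B-scored fluorescence response ratio; Controls: positive and negative controls per plate.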
RGS4 inh: human RGS4 inhibition | P49798 | HEK293 M3R/RGS4 inducible, Fluo-4 calcium flux; active compounds read high; triggered by carbachol at its EC20 | B-score at 10 µM | 0.45% of 310,000 active | AID 463165;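 active = B-score, a plate-corrected calcium signal, over three deviations above library mean, with baseline fluorescence within five deviations of library mean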;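 note: RGS4 expression induced by doxycycline in cells with stable M3 receptor; B-score is computed from the integrated fluorescence ratio over baseline after carbachol; higher B-score means a larger calcium signal and so more RGS4 inhibition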
Target sequence (P49798 whole entry, looked up): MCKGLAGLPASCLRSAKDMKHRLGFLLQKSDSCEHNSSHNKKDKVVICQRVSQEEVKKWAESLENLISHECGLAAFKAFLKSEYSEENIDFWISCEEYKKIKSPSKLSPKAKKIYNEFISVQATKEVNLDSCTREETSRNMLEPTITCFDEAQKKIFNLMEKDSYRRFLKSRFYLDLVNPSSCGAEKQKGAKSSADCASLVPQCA
MrgX1 antag: blocks BAM8-22 activation of human MrgX1 receptor | B-score at 10 µM | 1.3% of 310,000 active | Q96LB2 | MRGX1-HEK293 calcium flux, Fluo-4, BAM8-22 antagonism; active compounds read low;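 active = calcium-response B-score plate-corrected more than 3 library SD below zero, starting fluorescence within 5 deviations, no agonist response on first addition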;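 note: peak minus trough fluorescence over baseline after final BAM8-22 challenge near maximal dose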
MrgX1 PAM: allosterically activates human MrgX1 receptor signaling; Q96LB2; MrgX1-HEK293, Fluo-4 calcium flux, FDSS; active compounds read high; B-score at 10 µM; 0.63% of 310,000 active;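 active = plate-corrected calcium response at least 3 library SD above typical, normal starting fluorescence, not activating the receptor alone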;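 note: compound read alongside a low EC10 to EC30 dose of BAM8-22 agonist; peak minus trough fluorescence over baseline measured at the second addition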
An asterisk follows results filed as active; i = inactive; / = no result given.

SMILES	RGS4 pot	MrgX1 ag	RGS4 inh	MrgX1 antag	MrgX1 PAM
CCN(CC)C(CNC(=O)c1cc(=O)[nH]c2ccccc12)c1ccccc1Cl (configuration not stated)	-7.5*	i	i	i	i
COc1ccc(Cl)cc1C(=O)NNC(=S)NC(=O)c1ccc(F)c(F)c1	i	i	i	-5.9*	i
O=C1N/C(=C\c2ccc(O)cc2)C(=O)c2ccccc21	i	40*	i	i	i
COc1ccc(S(=O)(=O)Cc2ccc(C(=O)NCCc3cc(OC)ccc3OC)o2)cc1	i	i	i	i	7.5*
COc1ccc(-c2csc(=Nc3ccccc3)n2CCO)cc1	i	i	i	i	15*
Cc1nccn1CC(=O)N/N=C/c1cc(Br)cs1	i	i	i	-5.3*	i
CC(=O)Nc1ccc(/C=C/C(=O)c2ccc3c(c2)OCCO3)cc1	i	i	i	i	i
CC(C)[N+]1(C)[C@@H]2CC[C@H]1CC(OC(=O)C(CO)c1ccccc1)C2 (some centres not stated)	i	i	i	i	i
CCOC(=O)c1c(NC(=O)C2c3ccccc3Oc3ccccc32)sc(C(=O)N(CC)CC)c1C	i	i	i	i	i
COc1ccc(Cc2nnc(N/N=C/c3ccc(O)cc3O)[nH]c2=O)cc1OC	i	i	i	i	i
O=C(CCl)c1cc2c3c(c1)CC(=O)N3CCC2	i	27*	17*	i	i
Cc1cc(C)c(S(=O)(=O)NCc2cccnc2)cc1C	i	i	i	i	i
COc1cc(/C=C2\C(=N)N3N=C(S(C)(=O)=O)SC3=NC2=O)ccc1OCCOc1ccc(C)cc1	-7.2*	i	i	i	i
O=C(CN1CCCCC1)Nc1cccc(Cl)c1	i	i	i	i	i
O=C(c1ccco1)N(CC1CCCO1)c1nc(-c2ccccc2)cs1 (configuration not stated)	i	i	i	i	i
O=C(CCN1C(=O)C2CCCCC2C1=O)Nc1nc(-c2ccccc2)cs1 (configuration not stated)	i	i	i	i	i
O=C(c1cccc(NS(=O)(=O)c2ccc(Br)cc2)c1)N1CCCCC1	i	i	i	i	i
S=c1[nH]nc(C2(c3ccccc3)CCCC2)o1	i	i	i	i	i
Cn1nc(-c2ccc(Cl)cc2)nc2c(=O)n(C)c(=O)nc1-2	i	i	i	-4.6*	i
Cc1c(CCOC(=O)c2ccccc2)sc[n+]1CC(=O)c1ccc(Br)cc1	-7.9*	i	i	i	i
O=C(O)c1ccccc1/C=N/Nc1nc(N2CCCCC2)nc(N2CCCCC2)n1	i	i	i	-6.6*	i
Cc1ccc(-c2csc3ncnc(N4CCN(c5ccccc5O)CC4)c23)cc1	i	i	i	i	i
CCc1ccc(NC(=S)NC2CC3CCCC(C2)N3Cc2ccccc2)cc1 (configuration not stated)	-8.7*	i	i	i	i
O=S(=O)(c1cc(Cl)ccc1Cl)N1CC2CCCN2c2ccc(C(F)(F)F)cc21 (configuration not stated)	-7.1*	i	i	i	i
N#C/C(=C\c1cccs1)C(=O)Nc1nccs1	i	44*	i	i	i
SMILES	RGS4 pot	MrgX1 ag	RGS4 inh	MrgX1 antag	MrgX1 PAM
COCCNC(=O)c1onc(CSc2ccccc2)c1C(=O)NCCOC	i	i	i	i	i
CC1=NN(C(N)=S)C(=O)C1N=Nc1ccc(C)c(Br)c1 (configuration not stated)	i	i	i	i	i
Cc1cc(C)c(OCC(=O)Nc2nnc(-c3ccco3)o2)c(C)c1	i	i	i	i	i
COc1ccc(C(=O)COC(=O)c2cc(S(=O)(=O)NCc3ccccc3)ccc2O)cc1	i	26*	i	i	i
COc1ccc(CCNc2ccc(C(CC(N)=O)NC(=O)c3cc(OC)ccc3OC)cc2[N+](=O)[O-])cc1 (configuration not stated)	i	i	i	-5*	i
Cc1cc(C)n(-c2ccc(C(F)(F)F)cc2[N+](=O)[O-])n1	-9.3*	i	i	i	i
